# Measured values published in ChEMBL document CHEMBL3297699, “Synthesis of novel fluoro analogues of MKC442 as microbicides” (J Med Chem, 2014).
# How the values were obtained:
# [1] = test system: Human immunodeficiency virus 1; experiment: Antiviral activity against efavirenz-resistant HIV1 harboring RT 100I, 103R, 179D, 225H mutant infected in human MT4 cells assessed as inhibition of virus-induced cytopathogenicity after 4 days by MTT assay; type: functional, organism-based; conditions: Human immunodeficiency virus 1, MT4
# In short: (§1)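 MT-4 cells grown at 37 °C, 5% CO2 in RPMI-1640 with 10% FCS, penicillin and streptomycin. Compounds taken up in DMSO at […] (stock), then diluted in medium. 1 × 10^4 cells per well with serial compound dilutions, then HIV-1 inoculum sized to give complete cytopathogenicity by day 4. Viability read by MTT. […] Mean of three independent determinations.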
# [2] = test system: Human immunodeficiency virus 1; experiment: Antiviral activity against HIV1 MP1033 infected in human dendritic cells assessed as inhibition of p24; conditions: Human immunodeficiency virus 1, MP1033, dendritic cells
# [3] = test system: Human immunodeficiency virus 1; experiment: Antiviral activity against wild type HIV1 3B infected in human MT4 cells assessed as inhibition of virus-induced cytopathogenicity after 4 days by MTT assay; type: functional, organism-based; conditions: Human immunodeficiency virus 1, 3B, MT4, 96 h; in short: as §1
# [4] = test system: Human immunodeficiency virus 1; experiment: Ratio of EC50 for MDR-resistant HIV1 harboring 41L, 74V, 106A, 215Y mutant to EC50 for wild type HIV1 3B; type: functional
# [5] = test system: Human immunodeficiency virus 1; experiment: Antiviral activity against HIV1 CRF02 infected in human dendritic cells assessed as inhibition of p24 in supernatants; conditions: Human immunodeficiency virus 1, CRF02, dendritic cells
# [6] = test system: Human immunodeficiency virus 1; experiment: Antiviral activity against MDR-resistant HIV1 harboring 41L, 74V, 106A, 215Y mutant infected in human MT4 cells assessed as inhibition of virus-induced cytopathogenicity after 4 days by MTT assay; type: functional, organism-based; conditions: Human immunodeficiency virus 1, MT4, 96 h; in short: as §1
# [7] = test system: Human immunodeficiency virus 1; experiment: Antiviral activity against MC1220-resistant HIV1 harboring RT 100I, 179D, 181C mutant infected in human MT4 cells assessed as inhibition of virus-induced cytopathogenicity after 4 days by MTT assay; type: functional, organism-based; conditions: Human immunodeficiency virus 1, MT4, 96 h; in short: as §1
# [8] = Cytotoxicity against human MT4 cells after 40 days by MTT assay; type: cell-based
# In short: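 Mock-infected MT-4 cells at 1 × 10^5 cells/mL, 37 °C, with various compound concentrations for 40 days. One-tenth of the culture is moved every 3−4 days into fresh drug-containing medium at low density to keep growth exponential. Viability is read by MTT at each passage. The value is the maximum concentration still allowing exponential proliferation, as the mean of three determinations.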
# [9] = test system: Human immunodeficiency virus 1; experiment: Ratio of EC50 for saquinavir-resistant HIV1 to EC50 for wild type HIV1 3B; type: functional
# [10] = test system: Human immunodeficiency virus 1; experiment: Antiviral activity against HIV1 MP411 infected in human dendritic cells assessed as inhibition of p24 in supernatants; conditions: Human immunodeficiency virus 1, MP411, dendritic cells
# [11] = test system: Human immunodeficiency virus 1; experiment: Antiviral activity against HIV1 MP582 infected in human dendritic cells assessed as inhibition of p24 production; conditions: Human immunodeficiency virus 1, MP582, dendritic cells
# [12] = test system: Human immunodeficiency virus 1; experiment: Ratio of EC50 for efavirenz-resistant HIV1 harboring RT 100I, 103R, 179D, 225H mutant to EC50 for wild type HIV1 3B; type: functional
# [13] = test system: Human immunodeficiency virus 1; experiment: Antiviral activity against HIV1 infected in human MT4 cells assessed as lowest compound concentration required to irreversibly knock out vial multiplication treated by chronic treatment measured after 40 days by MTT assay; type: functional
# In short: (§2)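 HIV-1-infected MT-4 cells at high MOI (5−10 CCID50/cell) in 40-day assays. Compound is given continuously (chronic), for only the first 4 h after infection, or for 4 h immediately before infection. Cells are resuspended at 10^5 cells/mL every 4 days. The value is the lowest concentration that irreversibly knocks out HIV-1 multiplication, as the mean of three independent determinations.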
# [14] = test system: Human immunodeficiency virus 1; experiment: Antiviral activity against HIV1 infected in human MT4 cells assessed as lowest compound concentration required to irreversibly knock out vial multiplication treated 4 hrs before infection measured after 40 days by MTT assay; type: functional; in short: as §2
# [15] = test system: Human immunodeficiency virus 1; experiment: Antiviral activity against TMC120-resistant HIV1 harboring RT 100I, 138G mutant infected in human MT4 cells assessed as inhibition of virus-induced cytopathogenicity after 4 days by MTT assay; type: functional, organism-based; conditions: Human immunodeficiency virus 1, MT4, 96 h; in short: as §1
# [16] = test system: Human immunodeficiency virus 1; experiment: Antiviral activity against […] HIV1 harboring Y181C mutant infected in human MT4 cells assessed as inhibition of virus-induced cytopathogenicity after 4 days by MTT assay; type: functional, organism-based; conditions: Human immunodeficiency virus 1, MT4, 96 h; in short: as §1
# [17] = test system: Human immunodeficiency virus 1; experiment: Antiviral activity against NRTI-resistant HIV1 MP1315 infected in human dendritic cells assessed as inhibition of p24 in supernatants; conditions: Human immunodeficiency virus 1, MP1315, dendritic cells
# [18] = test system: Human immunodeficiency virus 1; experiment: Antiviral activity against […] HIV1 harboring 103N, 181C mutant infected in human MT4 cells assessed as inhibition of virus-induced cytopathogenicity after 4 days by MTT assay; type: functional, organism-based; conditions: Human immunodeficiency virus 1, MT4, 96 h; in short: as §1
# [19] = test system: Human immunodeficiency virus 1; experiment: Antiviral activity against saquinavir-resistant HIV1 infected in human MT4 cells assessed as inhibition of virus-induced cytopathogenicity after 4 days by MTT assay; type: functional, organism-based; conditions: Human immunodeficiency virus 1, MT4, 96 h; in short: as §1
# [20] = test system: Human immunodeficiency virus 1; experiment: Antiviral activity against HIV1 MP634 infected in human dendritic cells assessed as inhibition of p24 in supernatants; conditions: Human immunodeficiency virus 1, MP634, dendritic cells
# [21] = test system: Human immunodeficiency virus 1; experiment: Antiviral activity against TMC125-resistant HIV1 harboring RT 109M, 138K, 190E mutant infected in human MT4 cells assessed as inhibition of virus-induced cytopathogenicity after 4 days by MTT assay; type: functional, organism-based; conditions: Human immunodeficiency virus 1, MT4, 96 h; in short: as §1
# [22] = test system: Human immunodeficiency virus 1; experiment: Antiviral activity against zidovudine-resistant HIV1 harboring RT 67N, 70R, 215F, 219Q mutant infected in human MT4 cells assessed as inhibition of virus-induced cytopathogenicity after 4 days by MTT assay; type: functional, organism-based; conditions: Human immunodeficiency virus 1, MT4, 96 h; in short: as §1
# [23] = test system: Human immunodeficiency virus 1; experiment: Ratio of EC50 for zidovudine-resistant HIV1 harboring RT 67N, 70R, 215F, 219Q mutant to EC50 for wild type HIV1 3B; type: functional
# [24] = Cytotoxicity against human MT4 cells after 96 hrs by MTT assay; type: cell-based
# In short: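 Serial compound dilutions (from DMSO stocks at […]) are added, then cells are held 96 h at 37 °C in humidified 5% CO2. Viability is read by MTT. The value is the concentration reducing proliferation by 50%, as the mean of three independent determinations, run in parallel with the antiviral assays.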
# [25] = test system: Human immunodeficiency virus 1; experiment: Ratio of MC1220 EC50 to compound EC50 for HIV1 MP634 infected in human cells
# [26] = test system: Human immunodeficiency virus 1; experiment: Antiviral activity against HIV1 W5269 infected in human dendritic cells assessed as inhibition of p24 production; conditions: Human immunodeficiency virus 1, W5269, dendritic cells
# [27] = test system: Human immunodeficiency virus 1; experiment: Antiviral activity against HIV1 MP1308 infected in human dendritic cells assessed as inhibition of p24; conditions: Human immunodeficiency virus 1, MP1308, dendritic cells
# [28] = test system: Human immunodeficiency virus 1; experiment: Antiviral activity against 6-[(3,5-Dimethylphenyl)fluoromethyl]-5-ethyl-1-{[[4-(3-hydroxyprop-1-ynyl)benzyl]oxy]methyl}pyrimidine-2,4(1H,3H)-dione-resistant HIV1 harboring RT 106I, 181C mutant infected in human MT4 cells assessed as inhibition of virus-induced cytopathogenicity after 4 days by MTT assay; type: functional, organism-based; conditions: Human immunodeficiency virus 1, MT4; in short: as §1
# [29] = test system: Human immunodeficiency virus 1; experiment: Antiviral activity against HIV1 CRF01 infected in human dendritic cells assessed as inhibition of p24 in supernatants; conditions: Human immunodeficiency virus 1, CRF01, dendritic cells
# [30] = test system: Human immunodeficiency virus 1; experiment: Antiviral activity against HIV1 infected in human MT4 cells assessed as lowest compound concentration required to irreversibly knock out vial multiplication treated 4 hrs after infection measured after 40 days by MTT assay; type: functional; in short: as §2
smiles,measurement,setting,value
CCc1c(C(F)c2cc(C)cc(C)c2)n(COCc2ccc(C#CCO)cc2)c(=O)[nH]c1=O (stereo not given),EC50,[1],100 nM
same,EC99,[2],0.01 µM
same,EC50,[3],6 nM
same,Ratio EC50,[4],3.3
same,EC99,[5],0.1 µM
same,EC50,[6],20 nM
same,EC50,[7],40 nM
same,MNTC at 960 h,[8],10 µM
same,Ratio EC50,[9],3.3
same,EC99,[10],0.01 µM
same,EC99,[11],0.01 µM
same,Ratio EC50,[12],>10
same,Activity,[13],0.5 µM
same,Activity,[14],>20 µM
same,EC50,[15],10 nM
same,EC50,[16],40 nM
same,EC99,[17],0.0001 µM
same,EC50,[18],300 nM
same,EC50,[19],20 nM
same,EC99,[20],0.01 µM
same,EC50,[21],900 nM
same,EC50,[22],10 nM
same,Ratio EC50,[23],1.7
same,CC50 at 96 h,[24],37000 nM
same,Ratio EC50,[25],10
same,EC99,[26],0.01 µM
same,EC99,[27],0.01 µM
same,EC50,[28],2000 nM
same,EC99,[29],0.01 µM
same,Activity,[30],>20 µM
